# Data from ChEMBL document CHEMBL3124896, “Optimization of the lactam side chain of 7-azaindenoisoquinoline topoisomerase I inhibitors and mechanism of action studies in cancer cells” (2014).
# Active and inactive are the calls of the source. The rule behind the calls is not given here.
# Columns and labels:
# [1] = molecular target: T1, DNA topoisomerase 1 (Homo sapiens) (UniProt P11387); assay: Inhibition of human recombinant topoisomerase 1 using radiolabeled DNA as substrate after 20 mins by SDS-PAGE
# T1 sequence (whole entry): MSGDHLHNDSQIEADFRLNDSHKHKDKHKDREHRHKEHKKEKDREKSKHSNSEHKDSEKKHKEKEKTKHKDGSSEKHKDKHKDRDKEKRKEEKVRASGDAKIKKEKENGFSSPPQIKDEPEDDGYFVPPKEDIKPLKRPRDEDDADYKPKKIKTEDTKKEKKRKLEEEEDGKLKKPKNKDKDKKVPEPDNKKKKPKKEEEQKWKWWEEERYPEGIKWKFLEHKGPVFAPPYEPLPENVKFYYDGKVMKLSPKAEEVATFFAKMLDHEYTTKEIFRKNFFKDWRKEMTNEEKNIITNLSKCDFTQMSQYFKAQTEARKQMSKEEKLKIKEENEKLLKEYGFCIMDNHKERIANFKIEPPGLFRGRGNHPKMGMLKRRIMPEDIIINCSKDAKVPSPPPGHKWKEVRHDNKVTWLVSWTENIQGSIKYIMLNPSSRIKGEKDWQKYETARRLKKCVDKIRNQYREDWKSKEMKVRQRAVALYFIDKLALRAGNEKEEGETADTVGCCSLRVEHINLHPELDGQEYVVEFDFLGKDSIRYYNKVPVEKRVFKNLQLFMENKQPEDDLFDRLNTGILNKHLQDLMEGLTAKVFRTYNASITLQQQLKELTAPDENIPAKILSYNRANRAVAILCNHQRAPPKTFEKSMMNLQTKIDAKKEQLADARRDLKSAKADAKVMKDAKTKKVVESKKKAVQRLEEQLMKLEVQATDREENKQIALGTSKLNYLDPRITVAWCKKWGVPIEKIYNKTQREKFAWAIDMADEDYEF
# In short: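 A 117 bp oligonucleotide was 3′-end-labelled with [α-32P]dGTP by Klenow fill-in. Reactions were stopped with 0.5% SDS and run on 20% denaturing polyacrylamide gels. Cleavage bands were scored visually on a semiquantitative scale.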
# OVCAR-3 = assay: Cytotoxicity against human OVCAR3 cells by SRB assay; assay type: functional
# HCT-116 [2] = assay: Cytotoxicity against human HCT116 cells by SRB assay; assay type: functional
# [3] = molecular target: T1, DNA topoisomerase 1 (Homo sapiens); assay: Inhibition of human recombinant topoisomerase 1 using radiolabeled DNA as substrate at 0.1 to 100 uM after 20 mins by SDS-PAGE
# In short: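 Baculovirus-purified human recombinant Top1 with ~2 nM of a 117 bp oligonucleotide, 3′-end-labeled with [α-32P]dGTP by Klenow fill-in. Drugs at 0.1, 1, 10, 100 μM; 25 °C, 20 min. Stopped with 0.5% SDS, run on 20% denaturing PAGE, phosphorimaged. Cleavage bands scored visually against camptothecin standard.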
# UACC-62 = assay: Cytotoxicity against human UACC62 cells by SRB assay; assay type: functional
# MCF7 = assay: Cytotoxicity against human MCF7 cells by SRB assay; assay type: functional
# SN12C = assay: Cytotoxicity against human SN12C cells by SRB assay; assay type: functional
# HOP-62 = assay: Cytotoxicity against human HOP62 cells by SRB assay; assay type: functional
# DU-145 [4] = assay: Cytotoxicity against human DU145 cells by SRB assay; assay type: functional
# SF-539 = assay: Cytotoxicity against human SF539 cells by SRB assay; assay type: functional
# [5] = molecular target: T1, DNA topoisomerase 1 (Homo sapiens); assay: Inhibition of human recombinant topoisomerase 1 in human HCT116 cells assessed as reversal of topoisomerase 1-DNA cleavage complex stabilization at 1 uM incubated for 1 hr followed by compound washout measured up to 6 hrs by DNA immunoblotting analysis; assay type: cell-based; conditions: HCT-116
# In short: (§1)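 10^6 HCT116 cells were treated with 1 μM for 1 h, and for reversal were held in drug-free medium for the set times. Cells were lysed with DNAzol and genomic DNA was isolated and sonicated. Serial dilutions were slot-blotted onto membranes and Top1–DNA complexes detected with the C21 anti-Top1 monoclonal antibody by immunoblotting (ICE method).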
# [6] = molecular target: T1, DNA topoisomerase 1 (Homo sapiens); assay: Inhibition of human recombinant topoisomerase 1 in human HCT116 cells assessed as reversal of topoisomerase 1-DNA cleavage complex stabilization at 1 uM incubated for 1 hr followed by compound washout measured after 24 hrs by DNA immunoblotting analysis; assay type: cell-based; conditions: HCT-116; in short: as §1
# [7] = Cytotoxicity against human H460 cells after 72 hrs by MTT assay; assay type: functional; conditions: NCI-H460, 72 h
# In short: (§2)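 Cells were seeded 24 h before dosing and exposed continuously for 72 h. Growth was read by colorimetric MTS assay and expressed relative to vehicle-treated controls set at 100. GI50 is the level giving 50% growth inhibition, from at least two independent determinations. HCT116 and siTop1 cells were kept in RPMI 1640/10% FBS with 100 μg/mL hygromycin; RC0.1 in RPMI 1640/10% FBS.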
# [8] = Resistance ratio of GI50 for human mitoxantrone-resistant H460 cells to GI50 for human H460 cells; assay type: functional
# In short: (§3)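 Relative resistance = GI50 in the resistant subline divided by GI50 in the parental line. Both GI50s came from 72 h continuous-exposure MTS growth assays, each based on at least two independent determinations.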
# [9] = Cytotoxicity against human mitoxantrone-resistant H460 cells after 72 hrs by MTT assay; assay type: functional; conditions: NCI-H460, 72 h; in short: as §2
# [10] = molecular target: T1, DNA topoisomerase 1 (Homo sapiens); assay: Inhibition of human recombinant topoisomerase 1 in human HCT116 cells assessed as stabilization of topoisomerase 1-DNA cleavage complex at 1 uM after 1 hr by DNA immunoblotting analysis; assay type: cell-based; conditions: HCT-116; in short: as §1
# [11] = Cytotoxicity against human KB 3.1 cells after 72 hrs by MTT assay; assay type: functional; conditions: KB 3-1, 72 h; in short: as §2
# DU-145 [12] = assay: Resistance ratio of GI50 for human RC0.1 cells to GI50 for human DU145 cells; assay type: functional; in short: as §3
# HCT-116 [13] = assay: Cell cycle arrest in human HCT116 cells at 1 uM after 1 hr by propidium iodide staining-based FACS analysis; assay type: functional
# In short: (§4)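 HCT116 cells exposed to 1 μM drug for 1 h, then kept in drug-free medium for the stated times. Fixed cells were stained with propidium iodide and analysed by flow cytometry for DNA content histograms. Phase distributions were computed from the histograms.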
# HCT-116 [14] = assay: Induction of DNA damage in human HCT116 cells assessed as induction of histone gamma-H2AX level at 1 uM after 1 hr by flow cytometry
# [15] = Cytotoxicity against vinblastine-resistant human KBV1 cells after 72 hrs by MTT assay; assay type: functional; conditions: KB-V1, 72 h; in short: as §2
# [16] = Resistance ratio of GI50 for vinblastine-resistant human KBV1 cells to GI50 for human KB 3.1 cells; assay type: functional
# HCT-116 [17] = assay: Cell cycle arrest in human HCT116 cells at 1 uM incubated for 1 hr followed by compound washout measured up to 1 hr by propidium iodide staining-based FACS analysis; assay type: functional; in short: as §4
# HCT-116 [18] = assay: Cytotoxicity against human HCT116 cells after 72 hrs by MTT assay; assay type: functional; conditions: HCT-116, 72 h; in short: as §2
# HCT-116 [19] = assay: Cell cycle arrest in human HCT116 cells assessed as accumulation at S phase at 1 uM incubated for 1 hr followed by compound washout measured after 3 hrs by propidium iodide staining-based FACS analysis; assay type: functional; in short: as §4
# HCT-116 [20] = assay: Resistance ratio of GI50 for human HCT116 cells transfected with Top1-siRNA to GI50 for human HCT116 cells; assay type: functional; in short: as §3
# [21] = molecular target: T1, DNA topoisomerase 1 (Homo sapiens); assay: Inhibition of human recombinant topoisomerase 1 in human HCT116 cells assessed as DNA-protein cross linking at 1 uM incubated for 1 hr followed by compound washout measured after 1 hr; assay type: cell-based; conditions: HCT-116
# In short: (§5)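 In HCT116 cells, Top1 cleavage complexes were quantified as DNA–protein cross-links by alkaline elution, plotting the fraction of DNA retained on the filter against time. Persistence was read 1 h after drug removal. The negative control was untreated cells given 30 Gy irradiation to create strand breaks.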
# DU-145 [22] = assay: Cytotoxicity against human DU145 cells after 72 hrs by MTT assay; assay type: functional; conditions: DU-145, 72 h; in short: as §2
# [23] = Cytotoxicity against human RC0.1 cells after 72 hrs by MTT assay; assay type: functional; in short: as §2
# HCT-116 [24] = assay: Cytotoxicity against human HCT116 cells transfected with Top1-siRNA after 72 hrs by MTT assay; assay type: functional; conditions: HCT-116, 72 h; in short: as §2
# HCT-116 [25] = assay: Cell cycle arrest in human HCT116 cells assessed as accumulation at G2 phase at 1 uM incubated for 1 hr followed by compound washout measured after 6 to 48 hrs by propidium iodide staining-based FACS analysis; assay type: functional; in short: as §4
# [26] = molecular target: T1, DNA topoisomerase 1 (Homo sapiens); assay: Inhibition of human recombinant topoisomerase 1 in human HCT116 cells assessed as DNA-protein cross linking at 1 uM after 1 hr; assay type: cell-based; conditions: HCT-116; in short: as §5
compound,measurement,setting,value
COc1cnc2c(c1)C(=O)c1c-2n(CCCN(C)C)c(=O)c2cc([N+](=O)[O-])ccc12,inhibition,[1],Active
COc1cnc2c(c1)C(=O)c1c-2n(CCCN(C)CCO)c(=O)c2cc([N+](=O)[O-])ccc12,GI50,OVCAR-3,180 nM
same,GI50,HCT-116 [2],49 nM
same,inhibition,[3],Active
same,GI50,UACC-62,29 nM
same,GI50,MCF7,13 nM
same,GI50,SN12C,39 nM
same,GI50,HOP-62,28 nM
same,GI50,DU-145 [4],36 nM
same,GI50,SF-539,34 nM
CN(C)CCCn1c2c(c3ccc([N+](=O)[O-])cc3c1=O)C(=O)c1cccnc1-2,GI50,OVCAR-3,3120 nM
same,GI50,HCT-116 [2],486 nM
same,GI50,UACC-62,3400 nM
same,inhibition,[1],Active
same,GI50,MCF7,474 nM
same,GI50,SN12C,1560 nM
same,GI50,HOP-62,1940 nM
same,GI50,DU-145 [4],1550 nM
same,GI50,SF-539,3140 nM
COc1cnc2c(c1)C(=O)c1c-2n(CCCNCCO)c(=O)c2cc([N+](=O)[O-])ccc12,GI50,OVCAR-3,35 nM
same,GI50,HCT-116 [2],< 10 nM
same,inhibition,[3],Active
same,GI50,UACC-62,< 10 nM
same,GI50,MCF7,< 10 nM
same,GI50,SN12C,< 10 nM
same,GI50,HOP-62,< 10 nM
same,GI50,DU-145 [4],< 10 nM
same,GI50,SF-539,14 nM
CC[C@@]1(O)C(=O)OCc2c1cc1n(c2=O)Cc2cc3c(CN(C)C)c(O)ccc3nc2-1 [TOPOTECAN],inhibition,[5],Active
same,inhibition,[6],Active
same,GI50,[7],44.7 nM
same,RatioGI50,[8],>22.39
same,GI50,[9],> 1000 nM
same,inhibition,[10],Active
COc1cnc2c(c1)C(=O)c1c-2n(CCCN2CCOCC2)c(=O)c2cc(OC)c(OC)cc12,inhibition,[1],Active
COc1cnc2c(c1)C(=O)c1c-2n(CCCN)c(=O)c2cc([N+](=O)[O-])ccc12,GI50,OVCAR-3,98 nM
same,GI50,HCT-116 [2],36 nM
same,inhibition,[3],Active
same,GI50,UACC-62,24 nM
same,GI50,MCF7,< 10 nM
same,GI50,SN12C,40 nM
same,GI50,HOP-62,19 nM
same,GI50,DU-145 [4],35 nM
same,GI50,SF-539,73 nM
COc1cnc2c(c1)C(=O)c1c-2n(CCCN2CCC(O)CC2)c(=O)c2cc([N+](=O)[O-])ccc12,GI50,OVCAR-3,58 nM
same,GI50,HCT-116 [2],10 nM
same,inhibition,[3],Active
same,GI50,UACC-62,< 10 nM
same,GI50,MCF7,< 10 nM
same,GI50,SN12C,< 10 nM
same,GI50,HOP-62,< 10 nM
same,GI50,DU-145 [4],< 10 nM
same,GI50,SF-539,10 nM
COc1cnc2c(c1)C(=O)c1c-2n(CCCN(C)C)c(=O)c2cc(OC)c(OC)cc12,inhibition,[1],Active
COc1cnc2c(c1)C(=O)c1c-2n(CCCN2CCOCC2)c(=O)c2cc([N+](=O)[O-])ccc12,GI50,[11],562 nM
same,RatioGI50,DU-145 [12],7.41
same,Activity,HCT-116 [13],Active
same,inhibition,[5],Active
same,inhibition,[6],Active
same,inhibition,[1],Active
same,Activity,HCT-116 [14],37.6%
same,GI50,[15],417 nM
same,RatioGI50,[16],0.74
same,GI50,[7],33.9 nM
same,Activity,HCT-116 [17],Active
same,GI50,HCT-116 [18],126 nM
same,Activity,HCT-116 [19],Active
same,RatioGI50,[8],5.25
same,RatioGI50,HCT-116 [20],0.89
same,inhibition,[21],Active
same,GI50,[9],178 nM
same,GI50,DU-145 [22],141 nM
same,GI50,[23],1050 nM
same,GI50,HCT-116 [24],112 nM
same,inhibition,[10],Active
same,Activity,HCT-116 [25],Active
same,inhibition,[26],Active
CC[C@@]1(O)C(=O)OCc2c1cc1n(c2=O)Cc2cc3ccccc3nc2-1 [CAMPTOTHECIN],Activity,HCT-116 [14],40.9%
same,GI50,HCT-116 [18],17.4 nM
same,GI50,DU-145 [22],18.2 nM
same,GI50,[23],> 1000 nM
same,GI50,MCF7,13 nM
same,GI50,HCT-116 [24],35.5 nM
O=C1c2cccnc2-c2c1c1ccc([N+](=O)[O-])cc1c(=O)n2CCCN1CCOCC1,inhibition,[1],Active
COc1cccc2c1C(=O)c1c(O)c3c(c(O)c1C2=O)C[C@@](O)(C(=O)CO)C[C@@H]3O[C@H]1C[C@H](N)[C@H](O)[C@H](C)O1 [DOXORUBICIN],GI50,[11],676 nM
same,GI50,[15],> 1000 nM
